Results on two compounds are retold here after PMC5693322 (Blood, 2017).

One data set relates to patients. Particulars: clinical studies ref 18, 20; cited from earlier work.
Data set [1] has as its system IL-6-pSTAT3 in HepG2 cells. In words: IL-6-induced phosphorylation of STAT3 in HepG2 cells, western blot. Format: cell-based. Particulars: HepG2, 10 ng/mL IL-6 20 min. The procedure, abridged: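 Western blot for pSTAT3 in HepG2 cells (EMEM, 10% FCS, 1% penicillin/streptomycin) after 20 min of 10 ng/mL IL-6, with test compound present. β-actin served as loading control. Values are percent of pSTAT3 induction relative to vehicle-treated cells, n = 2, mean ± SEM.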

A further data set addresses T1, ACVR1 (ALK2) (Homo sapiens, UniProt Q04771).
T1 sequence (Q04771 21-509): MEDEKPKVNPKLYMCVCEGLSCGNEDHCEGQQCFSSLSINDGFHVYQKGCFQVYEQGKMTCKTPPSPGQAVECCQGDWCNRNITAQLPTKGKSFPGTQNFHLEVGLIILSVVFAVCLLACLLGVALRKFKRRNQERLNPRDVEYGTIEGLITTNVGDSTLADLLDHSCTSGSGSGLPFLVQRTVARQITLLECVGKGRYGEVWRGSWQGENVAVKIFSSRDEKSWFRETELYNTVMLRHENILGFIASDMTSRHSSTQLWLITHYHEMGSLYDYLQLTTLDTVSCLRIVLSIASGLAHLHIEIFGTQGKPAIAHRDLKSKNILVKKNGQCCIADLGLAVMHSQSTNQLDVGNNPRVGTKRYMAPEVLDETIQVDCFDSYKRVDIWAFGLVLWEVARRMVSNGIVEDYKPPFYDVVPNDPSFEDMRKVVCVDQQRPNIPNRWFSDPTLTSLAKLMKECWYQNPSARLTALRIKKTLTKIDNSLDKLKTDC
In words: SelectScreen LanthaScreen Eu Kinase Binding Assay.

Data set [2] relates to BMP6-pSMAD1/5/8 in HepG2 cells. Description: BMP6-induced phosphorylation of SMAD1/5/8 in HepG2 cells, western blot. Particulars: HepG2, 10 ng/mL BMP6 30 min, cpd added 2 hours before. Type of data set: cell-based. In short, it runs like this:
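HepG2 cells were grown in EMEM with 10% FCS and 1% penicillin/streptomycin. Test compound was added 2 h before stimulation with BMP6 (10 ng/mL, 30 min). pSMAD1/5/8 was detected by western blot with HRP secondary antibodies, using β-actin as loading control. Results are percent of pSMAD1/5/8 induction normalized to vehicle-treated cells, n = 5, mean ± SEM.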
(In general: In western blotting, separated proteins are transferred to a membrane and probed.)

The subject of data set [3] is FPN1 protein in RAW 264.7 cells. Type of data set: cell-based, murine. Particulars: RAW 264.7, FeCl3 50 μM 20 h, hepcidin 1 μg/mL + MMB 10 nM-1 μM 6 h. The procedure, abridged: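 RAW 264.7 cells were cultured in DMEM with 10% FCS, 1% penicillin/streptomycin and 2 mM glutamine at 37°C and 5% CO2. FeCl3 (50 μM, 20 h) induced FPN1. Cells then received hepcidin (1 μg/mL) alone or with test compound (10, 100, 500 nM, 1 μM) for another 6 h. Untreated cells were controls. FPN1 was measured by western blot and densitometry, normalized to β-actin, n = 3 per group.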

For the next data set, the system named is ACD rats. Description: PG-APS-induced rat model of anemia of chronic disease. Type of data set: in vivo. The procedure, abridged:
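Female Lewis rats on standard diet (180 mg iron/kg) were made anemic by intraperitoneal PG-APS. From 2 weeks after PG-APS they received test compound 25 mg/kg or vehicle once daily for 3 days up to 21 days. Hb and RBC were counted on a Vet-ABC analyzer. Serum iron was measured by QuantiChrom kit. Spleen FPN1 was measured by western blot (n = 4). Liver Inhibin BB mRNA was measured by TaqMan RT-PCR on 4 μg of guanidinium-phenol-extracted RNA. Time points were compared by unpaired t test.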

The test system of the next data set is healthy rats. In words: MMB treatment of healthy rats. Format: in vivo, rat.
The mark [4] stands for this setting: ACD rats, 25 mg/kg once daily, days 14 and 21, vs vehicle.
[5] abbreviates: ACD rats, 5, 10 or 25 mg/kg for 3 days, hepatic nuclear extracts.
[6] abbreviates: ACD rats, 5, 10 or 25 mg/kg once daily for 3 days.
Setting [7] is: ACD rats, 5, 10 or 25 mg/kg, 3 weeks, FACS.
The mark [8] stands for this setting: healthy rats, 5, 10 or 25 mg/kg.
The mark [9] stands for this setting: healthy rats, any MMB dose, 3 days.

Consider `N#CC[C@H](C1CCCC1)n1cc(-c2ncnc3[nH]ccc23)cn1` [RUX, ruxolitinib, reference compound], for which, in the data set on patients, the “patients who experienced grade 3 or 4 anemia” value is listed as 45.2%. In data set [1], the “inhibition of IL-6-pSTAT3 signaling” value is given as “blocked”. Besides, on ACVR1 (ALK2) (ACVR1/ALK2, BMPR1a/ALK3 and TGFBR1/ALK5 assays), the “inhibitory activity in type I BMPR kinase / TGFBR1 binding assays” value was “no relevant inhibitory activity”. In addition, the “inhibition of BMP6-pSMAD1/5/8 signaling” value in data set [2] is listed as “not BMP6-pSMAD1/5/8”.
What is called IC50 is the midpoint of a concentration-inhibition curve. A high value points to lower potency. For the compound `N#CCNC(=O)c1ccc(-c2ccnc(Nc3ccc(N4CCOCC4)cc3)n2)cc1` [MMB, momelotinib], the “patients who experienced grade 3 or 4 anemia” value in the data set on patients is 3%. Besides, the “inhibition of IL-6-pSTAT3 signaling” value in data set [1] was “inhibited”. For the same compound, the IC50 at ACVR1 (ALK2) is 8.4 nM. Also, the “effect on FPN1 protein expression in presence of hepcidin” value in data set [3] was “no effect”. The “inhibition of BMP6-pSMAD1/5/8 signaling” value in data set [2] is on record as “inhibited”. Besides, in the data set on ACD rats (ACD rats, 25 mg/kg once daily), the “mean corpuscular Hb” value is “increase”, the mean corpuscular volume entry is listed as “increase”, the neutrophil count result was “reductions” and the “white blood cell count” value is listed as “reductions”. In the data set with ACD rats (setting [4]), the Hb concentrations entry is “significant increase” and the RBC count result is listed as “significant increase”. For the same compound, in the data set with ACD rats (ACD rats, 25 mg/kg, 3 days), the “FPN1 expression in the spleen” value is “increase” and the “ferritin protein levels in the spleen” value was “decreased”. Moreover, the circulating iron concentrations result in the data set on ACD rats (ACD rats, 25 mg/kg, up to 21 days) is given as “increase”. Further, in the data set on ACD rats (ACD rats, 5, 10 or 25 mg/kg for 3 days), the “Inhibin BB mRNA levels in the liver” value was “decreased”. Also, in the data set on ACD rats (setting [5]), the “pSMAD1/5/8 in the livers” value was “dose-dependent reduction” and the “pSTAT3 in the livers” value was “dose-dependent reduction”. Further, in the data set with ACD rats (setting [6]), the “liver Hamp mRNA expression” value is on record as “reduced”, the serum hepcidin levels result is reported as “dose-dependent decrease” and the serum iron result is reported as “dose-dependent increase”. In the data set on ACD rats (setting [7]), the “numbers of mature RBCs in bone marrow” value is reported as “dose-dependent increase” and the “numbers of reticulocytes in bone marrow” value was “dose-dependent increase”. Also, the “splenic IL-6 cytokine mRNA levels” value with ACD rats (ACD rats, 3 days, especially at 25 mg/kg) was “modulated”. In addition, in the data set with healthy rats (setting [8]), the “erythropoietic / circulating iron effects in healthy rats” value is “did not induce any of these effects”, the pSMAD1/5/8 protein levels result is given as “not affected” and the pSTAT3 protein levels result is “not affected”. For the same compound, in the data set on healthy rats (setting [9]), the “FPN1 protein levels in the spleen” value was “no changes”, the “Hamp mRNA expression in the liver” value was “no changes” and the serum iron levels result is given as “no changes”.
